According to ChEMBL document CHEMBL1128434, “Gonadotropin-releasing hormone antagonists: novel members of the azaline B family” (1995):

What was measured:
[1] = target: T1, Gonadotropin-releasing hormone receptor (Rattus norvegicus) (UniProt P30969); assay: Duration of action measured using castrated male rat assay to inhibit luteinizing hormone release.; fully active at 72 hr; format: functional
T1 sequence (whole entry): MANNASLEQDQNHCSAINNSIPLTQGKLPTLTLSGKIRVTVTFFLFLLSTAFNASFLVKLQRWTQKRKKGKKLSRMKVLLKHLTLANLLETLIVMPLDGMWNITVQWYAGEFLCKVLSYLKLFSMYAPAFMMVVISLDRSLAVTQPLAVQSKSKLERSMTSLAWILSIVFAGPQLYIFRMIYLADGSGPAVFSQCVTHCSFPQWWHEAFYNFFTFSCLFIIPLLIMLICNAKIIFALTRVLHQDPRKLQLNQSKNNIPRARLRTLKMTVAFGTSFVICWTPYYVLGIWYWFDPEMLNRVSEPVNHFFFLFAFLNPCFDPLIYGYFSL

Rattus norvegicus [2] = species on record: Rattus norvegicus; assay: Effect in the anti ovulatory assay (AOA) in rats expressed as no. of rats ovulating/No of rats treated at 0.5 mg; 6/7; format: functional
Rattus norvegicus [3] = species on record: Rattus norvegicus; assay: Effect in the anti ovulatory assay (AOA) in rats expressed as no. of rats ovulating/No of rats treated at 1.0 mg; 5/13; format: functional
Rattus norvegicus [4] = species on record: Rattus norvegicus; assay: Effect in the anti ovulatory assay (AOA) in rats expressed as no. of rats ovulating/No of rats treated at 2.5 mg; 0/7; format: functional
Rattus norvegicus [5] = species on record: Rattus norvegicus; assay: Effect in the anti ovulatory assay (AOA) in rats expressed as no. of rats ovulating/No of rats treated at 1.0 mg; 3/9; format: functional
[6] = target: T1, Gonadotropin-releasing hormone receptor (Rattus norvegicus); assay: Effect in the anti ovulatory assay (AOA) in rats expressed as no. of rats ovulating/No of rats treated at 2.5 mg; 0/8; format: functional
[7] = target: T1, Gonadotropin-releasing hormone receptor (Rattus norvegicus); assay: In vitro potency to inhibit GnRH-mediated LH secretion by cultured pituitary cells relative to [Ac-delta-Pro1,DFpa2,DTrp36]GnRH.; format: functional, cell-based; settings: Pituitary gland cell
In short: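 Dispersed rat pituitary cells in culture; antagonist inhibition of GnRH-stimulated LH secretion. Potency expressed relative to standard antagonist [Ac-Δ3Pro1,D4FPhe2,DTrp3,6]GnRH taken as 1.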

Rattus norvegicus [8] = species on record: Rattus norvegicus; assay: Effect in the anti ovulatory assay (AOA) in rats expressed as no. of rats ovulating/No of rats treated at 1.0 mg; 7/8; format: functional
Rattus norvegicus [9] = species on record: Rattus norvegicus; assay: Effect in the anti ovulatory assay (AOA) in rats expressed as no. of rats ovulating/No of rats treated at 2.5 mg; 0/6; format: functional
Rattus norvegicus [10] = species on record: Rattus norvegicus; assay: Effect in the anti ovulatory assay (AOA) in rats expressed as no. of rats ovulating/No of rats treated at 2.5 mg; 0/6
Rattus norvegicus [11] = species on record: Rattus norvegicus; assay: Effect in the anti ovulatory assay (AOA) in rats expressed as no. of rats ovulating/No of rats treated at 2.5 mg; 3/7; format: functional
Rattus norvegicus [12] = species on record: Rattus norvegicus; assay: Effect in the anti ovulatory assay (AOA) in rats expressed as no. of rats ovulating/No of rats treated at 50 mg; 4/4; format: functional
Rattus norvegicus [13] = species on record: Rattus norvegicus; assay: Effect in the anti ovulatory assay (AOA) in rats expressed as no. of rats ovulating/No of rats treated at 2.5 mg; 4/4; format: functional
Rattus norvegicus [14] = species on record: Rattus norvegicus; assay: Effect in the anti ovulatory assay (AOA) in rats expressed as no. of rats ovulating/No of rats treated at 5.0 mg; 0/6; format: functional
Rattus norvegicus [15] = species on record: Rattus norvegicus; assay: Effect in the anti ovulatory assay (AOA) in rats expressed as no. of rats ovulating/No of rats treated at 1.0 mg; 0/7; format: functional
Rattus norvegicus [16] = species on record: Rattus norvegicus; assay: Effect in the anti ovulatory assay (AOA) in rats expressed as no. of rats ovulating/No of rats treated at 10 mg; 1/6; format: functional

CC(=O)Nc1ccc(C[C@H](NC(=O)[C@H](CO)NC(=O)[C@@H](Cc2cccnc2)NC(=O)[C@@H](Cc2ccc(Cl)cc2)NC(=O)[C@@H](Cc2ccc3ccccc3c2)NC(C)=O)C(=O)N[C@H](Cc2ccc(NC(C)=O)cc2)C(=O)N[C@@H](CC(C)C)C(=O)N[C@@H](CCCCNC(C)C)C(=O)N2CCC[C@H]2C(=O)N[C@H](C)N)cc1
Duration of action [1]: 72 h | No. of rats ovulated (Rattus norvegicus [2]): 6 | No. of rats ovulated (Rattus norvegicus [3]): 5 | No. of rats ovulated (Rattus norvegicus [4]): 0

CC(=O)N[C@H](Cc1ccc2ccccc2c1)C(=O)N[C@H](Cc1ccc(Cl)cc1)C(=O)N[C@H](Cc1cccnc1)C(=O)N[C@@H](CO)C(=O)N[C@@H](Cc1ccc(NC=O)cc1)C(=O)N[C@H](Cc1ccc(NC=O)cc1)C(=O)N[C@@H](CC(C)C)C(=O)N[C@@H](CCCCNC(C)C)C(=O)N1CCC[C@H]1C(=O)N[C@H](C)N
Duration of action [1]: 72 h | No. of rats ovulated (Rattus norvegicus [5]): 3 | No. of rats ovulated [6]: 0

CC(=O)N[C@H](Cc1ccc2ccccc2c1)C(=O)N[C@H](Cc1ccc(Cl)cc1)C(=O)N[C@H](Cc1cccnc1)C(=O)N[C@@H](CO)C(=O)N[C@@H](Cc1ccc(N)cc1)C(=O)N[C@H](Cc1ccc(N)cc1)C(=O)N[C@@H](CC(C)C)C(=O)N[C@@H](CCCCNC(C)C)C(=O)N1CCC[C@H]1C(=O)N[C@H](C)N
Duration of action [1]: 72 h | Relative potency [7]: 0.74 | No. of rats ovulated (Rattus norvegicus [8]): 7 | No. of rats ovulated (Rattus norvegicus [9]): 0 | No. of rats ovulated (Rattus norvegicus [10]): 0

CC(=O)N[C@H](Cc1ccc2ccccc2c1)C(=O)N[C@H](Cc1ccc(Cl)cc1)C(=O)N[C@H](Cc1cccnc1)C(=O)N[C@@H](CO)C(=O)N[C@@H](Cc1ccc(Nc2n[nH]c(N)n2)cc1)C(=O)N[C@H](Cc1ccc(Nc2n[nH]c(N)n2)cc1)C(=O)N[C@@H](CC(C)C)C(=O)N[C@@H](Cc1ccc(CNC(C)C)cc1)C(=O)N1CCC[C@H]1C(=O)N[C@H](C)N
Relative potency [7]: 1.1 | No. of rats ovulated (Rattus norvegicus [11]): 3

CC(=O)N[C@H](Cc1ccc2ccccc2c1)C(=O)N[C@H](Cc1ccc(Cl)cc1)C(=O)N[C@H](Cc1cccnc1)C(=O)N[C@@H](CO)C(=O)N[C@@H](Cc1ccc(NC(=O)Nc2ccccc2Cl)cc1)C(=O)N[C@H](Cc1ccc(NC(=O)Nc2ccccc2Cl)cc1)C(=O)N[C@@H](CC(C)C)C(=O)N[C@@H](CCCCNC(C)C)C(=O)N1CCC[C@H]1C(=O)N[C@H](C)N
Relative potency [7]: 0.1 | No. of rats ovulated (Rattus norvegicus [12]): 4

CC(=O)N[C@H](Cc1ccc2ccccc2c1)C(=O)N[C@H](Cc1ccc(Cl)cc1)C(=O)N[C@H](Cc1cccnc1)C(=O)N[C@@H](CO)C(=O)N(C)[C@@H](Cc1ccc(Nc2n[nH]c(N)n2)cc1)C(=O)N[C@H](Cc1ccc(Nc2n[nH]c(N)n2)cc1)C(=O)N[C@@H](CC(C)C)C(=O)N[C@@H](Cc1ccc(CNC(C)C)cc1)C(=O)N1CCC[C@H]1C(=O)N[C@H](C)N
No. of rats ovulated (Rattus norvegicus [13]): 4 | No. of rats ovulated (Rattus norvegicus [14]): 0

CC(=O)N[C@H](Cc1ccc2ccccc2c1)C(=O)N[C@H](Cc1ccc(Cl)cc1)C(=O)N[C@H](Cc1cccnc1)C(=O)N[C@@H](CO)C(=O)N[C@@H](Cc1ccc(Nc2n[nH]c(N)n2)cc1)C(=O)N[C@H](Cc1ccc(Nc2n[nH]c(N)n2)cc1)C(=O)N[C@@H](CC(C)C)C(=O)N[C@@H](CCCCNC(C)C)C(=O)N1CCC[C@H]1C(=O)N[C@H](C)N
Duration of action [1]: 72 h | No. of rats ovulated (Rattus norvegicus [15]): 0 | Relative potency [7]: 1.3

CC(=O)N[C@H](Cc1ccc(N)cc1)C(=O)N[C@H](Cc1ccc(Cl)cc1)C(=O)N[C@H](Cc1cccnc1)C(=O)N[C@@H](CO)C(=O)N[C@@H](Cc1ccc(Nc2n[nH]c(N)n2)cc1)C(=O)N[C@H](Cc1ccc(Nc2n[nH]c(N)n2)cc1)C(=O)N[C@@H](CC(C)C)C(=O)N[C@@H](CCCCNC(C)C)C(=O)N1CCC[C@H]1C(=O)N[C@H](C)N
No. of rats ovulated (Rattus norvegicus [16]): 1
